Published values pooled from the literature.
Each line is one published result; the experiments were not run side by side.
ABCB1: ATP-dependent translocase ABCB1 (ABCB1, Homo sapiens, UniProt P08183)

SMILES | tested on | assay | system | conditions | quantity | result
CC[C@@H]1CN(C(=O)NCC(F)(F)F)C[C@@H]1c1cnc2cnc3[nH]ccc3n12 | – | – | beagle dog, plasma | oral, 1 mg/kg, single dose | MRT(0-t) | 9.27 h
CCn1cnc2c(=O)[nH]c(N)nc21.NCCNCCN.[Pt+2] | Jurkat | cell growth or viability, WST-1 | – | – | IC50 | > 100 µM
CC1=NN(c2ccc(C)c(C)c2)C(=O)/C1=N\Nc1cccc(-c2cccc(C(=O)O)c2)c1O | LN-229 | cell growth or viability | – | 72 h | IC50 | 20 to 30 µM
Cc1cc(-c2ccc(C(F)(F)F)cn2)[nH]c1C(=O)N[C@@H](CN)c1ncc(CO)s1 | Cf2Th-CCR5 | cell growth or viability, MTS | – | 48 h | CC50 | > 47 µM
O=C1CC(N(CCc2ccccc2)C(=S)Nc2ccccc2)C(=O)N1c1ccc(Br)cc1 (centres unmarked) | Jurkat | cell growth or viability, ATP luminescence | – | 18 h | CC50 | < 20 µM
CC[C@H](C)[C@H](NC(=O)[C@H](Cc1ccccc1)NC(=O)[C@H](Cc1ccc(O)cc1)NC(=O)[C@@H]1CCCN1C(=O)[C@@H](N)Cc1ccc(O)cc1)C(=O)N1CCC[C@H]1C(=O)N[C@@H](CC(C)C)C(=O)N[C@H](CCCCN)C(=O)NCC(=O)NCC(=O)N[C@@H](CCC(=O)O)C(=O)N[C@H](C(=O)N[C@@H](CC(N)=O)C(=O)N[C@@H](CC(C)C)[C@@H](O)CC(=O)N[C@H](C(=O)N[C@@H](C)C(=O)N[C@@H](CCC(=O)O)C(=O)N1CCC[C@@H]1C(=O)N[C@@H](CCCCNC(=O)CCC(=O)O[C@H]1CC[C@@]2(C)C(=CC[C@H]3[C@@H]4CC[C@H]([C@H](C)CCCC(C)C)[C@@]4(C)CC[C@@H]32)C1)C(N)=O)C(C)C)C(C)C | – | – | aqueous buffer | pH 6.5 | thermodynamic solubility | < 1 µg/mL
CC1(C)CCC2(CC1)N[C@@H](C(=O)N[C@@H]1CC[C@@H](C(N)=O)OC1)[C@H](c1ccnc(Cl)c1F)[C@]21C(=O)Nc2cc(Cl)ccc21 | ABCB1 | – | Caco-2 | 10 µM, 2 h | efflux ratio | 9.3
COc1ccc(S(=O)(=O)ON=C2C=C(C)C(=O)C(C)=C2)cc1 | LNCaP | cell growth or viability | – | – | CC50 | 3.54 µM
O=C(CCCCCCC(=O)Nc1ccc(CC[18F])cc1)NO | LNCaP | – | male nude, tumour | intravenous, 2 h, tumour-bearing | tracer uptake | 1.5 %ID/g
Cc1cc(-c2ccc(C(F)(F)F)cn2)[nH]c1C(=O)N[C@H](CN)c1nc(CO)cs1 | Cf2Th-CCR5 | cell growth or viability, MTS | – | 48 h | CC50 | > 47 µM
COCCc1ccc(OCC(O)CNC(C)C)cc1 (centres unmarked) | ABCB1 | – | MDCK-MDR1 | 5 µM | Papp B→A | 31.5 ×10⁻⁶ cm/s
CC(C)CCC[C@@H](C)[C@H]1CC[C@H]2[C@@H]3CC=C4C[C@@H](OC(=O)CCC(=O)NCCCC[C@H](NC(=O)[C@H]5CCCN5C(=O)[C@H](CCC(=O)O)NC(=O)[C@H](C)NC(=O)[C@@H](NC(=O)C[C@H](O)[C@H](CC(C)C)NC(=O)[C@H](CC(N)=O)NC(=O)[C@@H](NC(=O)[C@H](CCC(=O)O)NC(=O)CNC(=O)[C@@H](CCCCN)NC(=O)CNC(=O)[C@H](CC(C)C)NC(=O)[C@@H]5CCCN5C(=O)[C@@H](CCCCN)NC(=O)[C@H](Cc5ccccc5)NC(=O)[C@H](Cc5ccc(O)cc5)NC(=O)[C@@H]5CCCN5C(=O)[C@@H](N)Cc5ccc(O)cc5)C(C)C)C(C)C)C(N)=O)CC[C@]4(C)[C@H]3CC[C@]12C | – | – | aqueous buffer | pH 6.5 | thermodynamic solubility | > 500 µg/mL
O=C(O)CSc1nnc(Br)n1-c1ccc(C2CC2)c2ccccc12 | Multidrug and toxin extrusion protein 2 (SLC47A2, Homo sapiens, UniProt Q86VL8) | transporter uptake, inhibitor | HEK293 | 1 µM, 2 min | inhibition | -21%
C[C@]12CCCN1CC1=NNC(=O)c3cc(F)cc4[nH]c2c1c34 | ABCB1 | – | MDCK-MDR1 | 1 µM | Papp B→A | 36.4 ×10⁻⁶ cm/s
